Measurements as given in ChEMBL document CHEMBL2424574, “Structure-activity relationships and pharmacophore model of a noncompetitive pyrazoline containing class of GluN2C/GluN2D selective antagonists” (J Med Chem, 2013).

Columns and labels:
MDCK [1] = test: Permeability across apical to basolateral side in dog MDCK cells expressing MDR1 assessed as compound recovery at 5 uM after 120 mins by LC-MS/MS analysis; format: ADME, cell-based, Canis lupus familiaris; details: 2 h
Method in brief: (§1)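 MDR1-MDCK monolayers grown to confluence on collagen-coated polycarbonate membranes. Assay buffer was HBSS with 10 mM HEPES and 15 mM glucose, pH 7.4, and the receiver side also held 1% BSA. Monolayers were dosed apically (A-to-B) or basolaterally (B-to-A) at 5 μM, 37 °C, 5% CO2. Donor and receiver were sampled at 120 min, in duplicate, by LC-MS/MS (ESI). Papp and percent recovery were calculated from receiver/donor concentrations.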

Liver microsomes = test: Metabolic stability in human liver microsomes assessed as compound remaining at 1 uM after 60 mins by LC-MS/MS analysis; format: ADME, Microsome; details: 1 h
Method in brief: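 Human liver microsomes 0.5 mg/mL in 100 mM potassium phosphate pH 7.4 with 5 mM MgCl2 and 1 μM test compound. Preincubated 3 min at 37 °C, then started with 1 mM NADPH, with a testosterone control in parallel. Sampled at 0, 10, 20, 30 and 60 min and quenched in cold acetonitrile/water with formic acid and internal standard. Percent remaining by LC-MS/MS (MRM) versus time 0. t1/2 = 0.693/k from the ln-remaining slope; CLint = k/protein concentration.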

MDCK [2] = test: Permeability across basolateral to apical side in dog MDCK cells expressing MDR1 assessed as compound recovery at 5 uM after 120 mins by LC-MS/MS analysis; format: ADME, cell-based, Canis lupus familiaris; details: 2 h; method in brief: as §1
MDCK [3] = test: Apparent permeability across basolateral to apical side in dog MDCK cells expressing MDR1 at 5 uM after 120 mins by LC-MS/MS analysis; format: ADME, cell-based, Canis lupus familiaris; details: 2 h; method in brief: as §1
[4] = target: Ionotropic glutamate receptor NMDA 1/2D (Homo sapiens) (UniProt Q05586+O15399); details: Oocyte, 1 uM

Structure (SMILES) | Drug recovery (MDCK [1]) [%] | Stability (Liver microsomes) [%] | Drug recovery (MDCK [2]) [%] | Papp (MDCK [3]) [×10⁻⁶ cm/s] | residual activity [4] [%]
O=C(O)CCC(=O)N1N=C(c2c(-c3ccc(Cl)cc3)c3ccccc3[nH]c2=O)CC1c1ccc(Cl)cc1 (racemic) | 73 | 86 | 76 | 25.6 | 
O=C(O)/C=C/C(=O)N1N=C(c2c(-c3ccc(Br)cc3)c3ccccc3[nH]c2=O)CC1c1ccc(Cl)cc1 (racemic) |  |  |  |  | 3.1
